Screens from PubChem.
core dimer inh – inhibitors of HCV core protein dimerization, primary screen, biochemical, TR-FRET, high-throughput; 300,000 compounds, 0.33% hits; inhibition, % at 5 µM; TR-FRET GST/Flag-core106 dimerization, 1536-well;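 active means inhibition above the mean of all tested compounds plus 3 SD, set per screening campaign, cut at about 45% in these data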
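Assay system: Tagged HCV core106 pair (GST and Flag) | Buffer or medium: KF-containing HEPES buffer, pH 7.45, DTT, CHAPS, BSA | Also added: Eu donor and XL665 acceptor anti-tag antibodies | Dosing: One concentration, 5 µM, in 0.5% DMSO | Timing: 4 h at 22.5 °C | Technique: TR-FRET 671 and 617 nm emission | Repeats: Singlicate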
Vif inh – HIV Vif self-association inhibitors, primary screen, imaging, HEK293T, single point | AID 602346, 2012 | 340,000 compounds, 0.35% hits | HEK293T cells, Vif self-association by quenched fluorescence, 24 h | inhibition, % at 7.49 µM; in the data active means inhibition above about 50%, passing the limit was not always enough
NR2E3 ag-1 – inhibitors of NR2E3-RetCOR corepressor binding, primary screen, NR2E3 agonist project, biochemical, TR-FRET, GST-NR2E3, biotin-RetCOR; Photoreceptor-specific nuclear receptor (Homo sapiens), Q9Y5X4; inhibition of corepressor binding, % at 4.78 µM; 320,000 compounds, 0.12% hits; 1536-well; AID 2300, 2010;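 active means percent inhibition above the cutoff of mean plus 3 SD of all tested compounds, set per screening campaign, cut at about 20% in these data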;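 further: 0% = DMSO wells and 100% = biotin wells as full block of FRET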
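system = GST-tagged NR2E3 plus biotinylated RetCOR corepressor | input = 1.35 nM GST-NR2E3 | also added = 7 nM biotin-RetCOR | schedule = 5 h incubation at 4 °C | measured by = TR-FRET with europium anti-GST and streptavidin-D2, 340 nm excitation | read-out = percent loss of FRET ratio relative to control wells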
MT1-MMP act inh – blockers of MT1-MMP proenzyme processing, primary screen, HT1080 RFP-PRO-GFP cells, GFP/RFP fluorescence. GFP/RFP ratio change, % at 20 µM. Matrix metalloproteinase-14 (Homo sapiens), P50281. GFP/RFP ratio fluorescence, overnight; percent of plate control window, DMSO zero. 360,000 compounds, 0.061% hits;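 active means GFP/RFP ratio change of at least 30% with cell ATP level not reduced by more than half and red fluorescence within 50% of control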
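system = RFP-PRO-GFP reporter HT1080 cells | dosing = 20 µM single dose, 1% DMSO | timing = overnight cell settling, then overnight compound exposure, 37 °C, 5% CO2 | read-out basis = GFP/RFP fluorescence ratio | controls = DMSO and RFP-L50D-GFP cell wells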
DAGLB inhibitor – DAGLB lipase inhibitors, primary screen, biochemical, fluorescence, HTS; Diacylglycerol lipase-beta (Homo sapiens), Q8NCG7; HEK293T DAGLB membrane lysate, EnzChek fluorogenic substrate; inhibition, % at 5.17 µM; 340,000 compounds, 0.059% hits; in the data active means inhibition above about 34%;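 further: 0% = enzyme with vehicle and 100% = wells lacking enzyme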
Target sequence (Q8NCG7 whole entry, looked up): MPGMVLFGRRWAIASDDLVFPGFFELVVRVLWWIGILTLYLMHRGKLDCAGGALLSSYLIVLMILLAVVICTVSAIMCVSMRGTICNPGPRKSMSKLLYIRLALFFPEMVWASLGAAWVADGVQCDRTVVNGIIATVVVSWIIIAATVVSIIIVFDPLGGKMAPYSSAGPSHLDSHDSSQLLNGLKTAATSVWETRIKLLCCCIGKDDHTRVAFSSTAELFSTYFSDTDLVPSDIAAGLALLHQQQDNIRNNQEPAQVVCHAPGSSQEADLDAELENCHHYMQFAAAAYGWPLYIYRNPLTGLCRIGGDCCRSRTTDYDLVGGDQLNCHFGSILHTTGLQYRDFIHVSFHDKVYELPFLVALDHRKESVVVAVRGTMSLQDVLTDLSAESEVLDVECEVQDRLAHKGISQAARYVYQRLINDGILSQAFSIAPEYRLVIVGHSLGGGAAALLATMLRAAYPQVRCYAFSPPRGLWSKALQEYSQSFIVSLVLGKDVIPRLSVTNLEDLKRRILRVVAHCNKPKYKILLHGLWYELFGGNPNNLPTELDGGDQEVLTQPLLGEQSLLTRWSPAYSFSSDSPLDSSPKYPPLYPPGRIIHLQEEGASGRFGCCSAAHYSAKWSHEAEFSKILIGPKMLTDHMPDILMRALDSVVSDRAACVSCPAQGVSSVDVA
NR2E3 ag-2 – NR2E3 agonists in two-hybrid cells, primary screen, cell-based, luminescence, CHO-S, Gal4-NCOR/VP16-NR2E3 | AID 602229, 2012 | luciferase | 360,000 compounds, 0.35% hits | inhibition of corepressor binding, % at 3.98 µM;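 active means inhibition above the mean of all tested compounds plus 3 SD, cut at about 70% in these data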;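 further: 0% = DMSO with NR2E3 transfected cells and 100% = cells lacking NR2E3 construct; higher means lower luciferase signal from less NR2E3 corepressor binding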
Starred values were filed as active, the others as inactive; x = not tested or not shown. Rows were chosen to be rich in hits. Some 1.1% of all compounds tested hit in one or more screens of this group.

SMILES | core dimer inh | Vif inh | NR2E3 ag-1 | MT1-MMP act inh | DAGLB inhibitor | NR2E3 ag-2
O=C(CSc1nnc(-c2ccco2)o1)c1ccc[nH]1 | 63* | 10 | 1 | 0 | 1 | -77
CN(C1=C(N2CCCCC2)C(=O)c2ccccc2C1=O)c1ccccc1 | -7 | x | -1 | 4 | 38* | -15
N#C/C(=N\Nc1cccc(Cl)c1)C(=O)c1ccccc1 | 9 | -18 | 5 | 6 | 11 | 102*
COc1ccc(NC(=O)CN(C)C(=O)c2cc3c(s2)CCC3)cc1 | 70* | 6 | 0 | 5 | 1 | -1
C[C@H]1CN=C(Nc2ccccc2)N1CC1CCCCCC1 | 2 | 2 | 6 | 3 | 1 | -11
O=C(N/N=C/C(Br)=C/c1ccccc1)c1n[nH]c2c1CCC2 | 69* | -4 | -1 | -9 | 3 | -6
CCC(CC)C(=O)NCCc1ccc(S(N)(=O)=O)cc1 | -1 | 68* | -1 | 4 | -1 | -36
CCCc1nc2nc(C)c(NS(=O)(=O)c3ccc(Cl)cc3)c(=O)n2[nH]1 | 0 | 32 | 3 | 3 | 0 | 6
O=c1cc(CCl)nc2sc3ccccc3n12 | 27 | 0 | -2 | -5 | 1 | -1
COP(=O)(OC)C(NC(=O)Nc1ccccc1)c1ccccc1 (stereo unspecified) | 2 | 1 | -2 | -4 | -2 | 7
COc1cc(/C=C/[N+](=O)[O-])ccc1OC(=O)c1cc2ccccc2oc1=O | 70* | 6 | 3 | -1 | -5 | 14
COc1ccc(OC)c(-c2csc(N3CCC(c4ccccc4)CC3)n2)c1 | -1 | 1 | -2 | -1 | -5 | -11
CCn1c2ccccc2c2cc(NC(=O)Cc3ccc(S(=O)(=O)N4CCOCC4)s3)ccc21 | 60* | x | -3 | 2 | 5 | -4
COC(=O)c1ccc(C2C(C(=O)c3cc4ccccc4o3)=C(O)C(=O)N2CCCN(C)C)cc1 (stereo unspecified) | -1 | 1 | 11 | 0 | -1 | -20
O=S(=O)(O)c1cc(O)c2c(O)c(N=Nc3cc(Cl)ccc3O)c(S(=O)(=O)O)cc2c1 | -98 | -1 | -2 | 77* | 18 | -51
O=C(NCCCn1ccnc1)C(=O)NCC(c1cccnc1)N1CCN(c2ccccc2)CC1 (stereo unspecified) | -7 | 54* | 5 | 2 | 1 | 42
CCc1noc(C)c1C(=O)NNC(=O)c1ccc(N(CC)CC)cc1 | x | 60* | 1 | 15 | 0 | 29
COCC(=O)Nc1ccc2c(c1)OCC(=O)N2Cc1ccccc1F | 11 | -10 | 1 | -1 | -3 | 1
O=C(COc1ccc(Cl)cc1Br)NC(=O)NCc1ccccc1 | 2 | -11 | 4 | 0 | -2 | -7
CCCN1C(=O)/C(=N\OCC(=O)NCC(F)(F)F)c2ccccc21 | -10 | -10 | 0 | -2 | 4 | -4
COCc1ccc(C(=O)N(C)C2CCCN(Cc3ccccc3F)C2)o1 (stereo unspecified) | 11 | -1 | 1 | 0 | 0 | -5
O=C(OC(C(=O)NCc1ccccc1)c1ccccc1F)c1ccco1 (stereo unspecified) | 4 | 25 | 0 | 0 | 1 | -42
CCC(=O)N[C@@H]1C=C[C@@H](CC(=O)NCc2ccccc2F)O[C@@H]1CO | x | x | x | -2 | x | x
CCN(CC(=O)Nc1cc(Cl)cc(Cl)c1)CC(=O)NC1CCS(=O)(=O)C1 (stereo unspecified) | x | 54* | x | -1 | -4 | -1
COC(=O)c1ccccc1NC(=O)CN1C(=O)C2CCCN2c2ncc(Cl)cc21 (stereo unspecified) | 50* | x | -2 | x | x | x
SMILES | core dimer inh | Vif inh | NR2E3 ag-1 | MT1-MMP act inh | DAGLB inhibitor | NR2E3 ag-2
COc1cccc(/C=N/Nc2ncnc3c2[nH]c2ccc(C)cc23)c1OC | 49* | -8 | 2 | 11 | -4 | 16
COc1ccc2c(C)c(Cl)c(=O)oc2c1 | 21 | 53* | -2 | -4 | 1 | -2
S=C(NC1CC1)N1CCc2ccccc2C1 | -3 | 94* | -3 | -1 | 0 | -11
COC(=O)C[C@@H]1C=C[C@H](NC(=O)Nc2cc(F)ccc2F)[C@@H](CO)O1 | x | x | x | 2 | x | x
CCOC(=O)COc1ccc2c(=O)c(-c3ccccc3OC)coc2c1 | 61* | -5 | 2 | 2 | -6 | -23
O=C(Nc1ccc(F)cc1)C(c1ccnc2ccccc12)N1CCN(c2cccc(C(F)(F)F)n2)CC1 (stereo unspecified) | x | x | x | 5 | x | x
CCOC(=O)/C=C1\SCC(=O)N1Cc1nnc(-c2ccccc2Br)o1 | 64* | 2 | 2 | -11 | 3 | -40
O=C(NNC(=O)c1cccc(-n2cccc2)c1)c1ccc(F)cc1 | 52* | -3 | -2 | -2 | 1 | -46
Cc1sc(NC(=O)CSc2n[nH]c(N)n2)c(C#N)c1C | x | 23 | x | -4 | 4 | 12
Cc1ccc(/C=C/C2=Cc3c(sc(NC(=O)CSc4n[nH]c(N)n4)c3C#N)C(C)(C)C2)o1 | 89* | x | 4 | x | x | x
O=C(NNC(=O)c1ccc[nH]1)Nc1cc(Cl)cc(Cl)c1 | -1 | 55* | 0 | 0 | x | -11
CN(C)S(=O)(=O)c1ccc(NC(=O)Cc2ccc(S(=O)(=O)N3CCOCC3)s2)cc1 | 49* | 3 | 2 | 0 | -1 | 3
Cc1cc(C)c2sc(N(CCCN(C)C)C(=O)c3ccc(S(=O)(=O)N4CCc5ccccc5C4)cc3)nc2c1 | -8 | -11 | 1 | -4 | -7 | 34
